Assay [1] can be described thus: Antiproliferative activity against human H1299 cells by XTT assay. The settings on record: NCI-H1299. The format is functional, cell-based. The gist of the method: (§1)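 Cells (5 × 10³/well) exposed to compound for 72 h in medium with 10% FBS, medium changed and cells incubated another day. Percent of control growth from mean absorbance (n = 3).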
Background: Formazan colour is commonly taken as a measure of viable cells.

The subject of the next assay is MCF7. The experiment in a line: Antiproliferative activity against human MCF7 cells by XTT assay. The format is functional, cell-based. The gist of the method: as §1
A further assay has as its system MRC5. Briefly: Antiproliferative activity against human MRC5 cells by XTT assay. The format is cell-based. An outline of the steps:
as §1

The subject of the next assay is A549. The experiment in a line: Antiproliferative activity against human A549 cells by XTT assay. The format is functional, cell-based. An outline of the steps: as §1
The next assay concerns MDA-MB-231. The experiment in a line: Antiproliferative activity against human MDA-MB-231 cells by XTT assay. The class given is functional, cell-based. An outline of the steps:
as §1

Assay [2] addresses 72 kDa type IV collagenase (Homo sapiens) (UniProt P08253). The experiment in a line: Inhibition of MMP2 activity in human H1299 cells after 24 hrs by gelatin zymography. The class given is cell-based. The gist of the method:
(§2)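 3 × 10⁵ H1299 cells cultured 24 h with compound. Conditioned medium run on 10% SDS-PAGE with 1% gelatin, gel incubated overnight at 37 °C in 40 mM Tris-HCl pH 8.0, 10 mM CaCl₂, 0.02% NaN₃, then Coomassie-stained and destained. Bands quantified versus vehicle; n = 3.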

Assay [3] shares this target. Briefly: Residual MMP2 activity in human H1299 cells at 1 uM after 24 hrs by gelatin zymography.
In assay [4] the target is Matrix metalloproteinase-9 (Homo sapiens) (UniProt P14780). Briefly: Inhibition of MMP9 activity in human H1299 cells after 24 hrs by gelatin zymography. The class given is cell-based. An outline of the steps: as §2
Matrix metalloproteinase-9 (Homo sapiens), sequence (P14780 whole entry): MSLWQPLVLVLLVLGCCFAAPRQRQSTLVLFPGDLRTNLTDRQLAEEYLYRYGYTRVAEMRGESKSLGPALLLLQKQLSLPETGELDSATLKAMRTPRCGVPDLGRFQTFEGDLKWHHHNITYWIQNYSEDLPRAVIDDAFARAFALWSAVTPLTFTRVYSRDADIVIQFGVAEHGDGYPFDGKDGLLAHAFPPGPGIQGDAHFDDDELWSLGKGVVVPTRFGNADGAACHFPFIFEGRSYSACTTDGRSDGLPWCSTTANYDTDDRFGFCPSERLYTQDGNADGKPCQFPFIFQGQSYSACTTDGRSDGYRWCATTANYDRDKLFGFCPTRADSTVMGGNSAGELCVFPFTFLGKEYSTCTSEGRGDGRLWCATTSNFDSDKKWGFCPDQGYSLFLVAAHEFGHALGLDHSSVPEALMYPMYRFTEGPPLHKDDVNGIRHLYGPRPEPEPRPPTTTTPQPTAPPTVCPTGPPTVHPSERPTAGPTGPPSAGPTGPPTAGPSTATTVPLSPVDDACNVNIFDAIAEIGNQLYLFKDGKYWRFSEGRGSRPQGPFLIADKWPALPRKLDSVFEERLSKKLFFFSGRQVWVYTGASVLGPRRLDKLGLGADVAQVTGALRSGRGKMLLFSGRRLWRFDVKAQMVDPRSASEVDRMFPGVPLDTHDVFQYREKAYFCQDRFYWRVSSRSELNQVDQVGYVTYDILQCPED
Assay [5] shares this target. Briefly: Inhibition of MMP9 activity in human H1299 cells at 2 uM after 24 hrs by gelatin zymography; values are per cent of control.
Assay [6] concerns the target MAP kinase p38 (Homo sapiens) (UniProt O15264+Q15759+Q16539+P53778). The experiment in a line: Increase in p38 phosphorylation in human H1299 cells at 1 to 5 uM after 24 hrs by Western blotting method. The class given is cell-based. An outline of the steps:
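H1299 cells given vehicle or 0.2, 0.5, 1, 2 and 5 µM compound. Lysate proteins probed with primary and secondary antibodies after 5% milk blocking, ECL chemiluminescence detection. β-actin as internal control; each blot representative of three independent experiments.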

The target of assay [7] is 72 kDa type IV collagenase (Homo sapiens) (UniProt P08253). The experiment in a line: Residual MMP2 activity in human H1299 cells at 2 uM after 24 hrs by gelatin zymography.
72 kDa type IV collagenase (Homo sapiens), sequence (P08253 110-660 limits assumed): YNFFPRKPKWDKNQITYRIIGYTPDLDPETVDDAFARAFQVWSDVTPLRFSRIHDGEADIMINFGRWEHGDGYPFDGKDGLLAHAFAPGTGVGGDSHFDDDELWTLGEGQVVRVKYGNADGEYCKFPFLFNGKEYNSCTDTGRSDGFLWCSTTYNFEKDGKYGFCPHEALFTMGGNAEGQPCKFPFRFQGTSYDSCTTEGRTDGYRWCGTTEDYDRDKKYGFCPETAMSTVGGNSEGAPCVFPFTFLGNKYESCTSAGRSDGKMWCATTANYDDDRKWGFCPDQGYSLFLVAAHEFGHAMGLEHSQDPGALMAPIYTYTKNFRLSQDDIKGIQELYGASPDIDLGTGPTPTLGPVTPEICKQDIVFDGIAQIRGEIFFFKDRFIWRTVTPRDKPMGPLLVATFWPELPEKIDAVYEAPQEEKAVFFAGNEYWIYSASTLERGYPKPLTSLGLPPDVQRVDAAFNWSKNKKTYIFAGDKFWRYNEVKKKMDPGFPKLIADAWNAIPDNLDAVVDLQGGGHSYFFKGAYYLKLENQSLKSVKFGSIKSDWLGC
Assay [8] addresses Matrix metalloproteinase-9 (Homo sapiens) (UniProt P14780). Briefly: Inhibition of MMP9 activity in human H1299 cells at 1 uM after 24 hrs by gelatin zymography; values are per cent of control.
In assay [9] the target is 72 kDa type IV collagenase (Homo sapiens) (UniProt P08253). Briefly: Residual MMP2 activity in human H1299 cells at 5 uM after 24 hrs by gelatin zymography.

Structures are written as SMILES. The source made the active and inactive calls. No cut-off for these calls is given here.

A word on the IC50: it is the midpoint of a concentration-inhibition curve. In general, residual activity refers to what remains of the control signal, in per cent. Read a high residual activity as much activity left.

For the compound `COc1ccc2c(c1)C(=O)c1c-2c(/C=C/c2ccc([N+](=O)[O-])o2)nc2ccc(OC)cc12`, the IC50 is 0.89 µM in [1]; 0.87 µM in the assay with MCF7; 6.07 µM with MRC5; 1.32 µM in the assay with A549; 0.93 µM with MDA-MB-231.

Turning to `COc1ccc2c(c1)C(=O)c1c-2c(C)nc2ccccc12`, the IC50 in assay [1] was determined as 21.4 µM; in the assay on MCF7, 32.6 µM; in the assay with MRC5 it was 65.4 µM; in the assay on A549 it was 61.6 µM; in the assay with MDA-MB-231, 42 µM.

For `COc1ccc2c(c1)C(=O)c1c-2c(/C=C/c2ccc([N+](=O)[O-])o2)nc2ccccc12`, the IC50 came out at 0.08 µM in assay [1]; 0.62 µM with MCF7; 0.093 µM with MRC5; 0.07 µM with A549; 0.095 µM in the assay with MDA-MB-231.

Regarding `COc1ccc2c(c1)C(=O)c1c-2c(C)nc2ccc(OC)cc12`, the IC50 in assay [1] stood at 33.7 µM; in the assay on MCF7, 42 µM; with MRC5, 78.4 µM; in the assay with A549 it was 75.9 µM; in the assay on MDA-MB-231, 62.3 µM.

Consider `COc1cccc2c1C(=O)c1c(O)c3c(c(O)c1C2=O)C[C@@](O)(C(C)=O)C[C@@H]3O[C@H]1C[C@H](N)[C@H](O)[C@H](C)O1` [DAUNORUBICIN], for which the IC50 was 0.096 µM in assay [1]; 0.65 µM with MCF7; 0.078 µM in the assay on MRC5; 0.08 µM in the assay on A549; 0.091 µM in the assay on MDA-MB-231.

Turning to `COc1ccc(-c2cc3cc(OC)ccc3nc2/C=C/c2ccc([N+](=O)[O-])o2)cc1`, the inhibition result in assay [2] and in [4] was “Dose-dependent effect” each time. Besides, the residual activity in [3] was found to be 75.5%; in [5] it was 31.5%; in assay [7], 63.7%; in assay [8] it was 63.9%; in assay [9], 56.3%. The result in assay [6] was Active.

`COc1ccc2c(c1)C(=O)c1c-2c(C)nc2ccc(F)cc12`: the IC50 in [1] came to 31.6 µM; in the assay on MCF7 it was 39.6 µM; in the assay with MRC5 it was 43.2 µM; in the assay on A549, 71.1 µM; in the assay on MDA-MB-231, 52.1 µM.

`COc1ccc2c(c1)C(=O)c1c-2c(/C=C/c2ccc([N+](=O)[O-])o2)nc2ccc(F)cc12`: the IC50 in assay [1] came to 0.46 µM; in the assay with MCF7 it was 0.58 µM; in the assay on MRC5, 0.8 µM; with A549, 0.74 µM; in the assay on MDA-MB-231, 0.093 µM.
